Where “and” joins values, the source holds several entries; their conditions need not be identical. Equal values may be shown once.
Tests used:
Assay type in all cases: toxicity, cell-based
U2OS = experiment: Multiplex assay against U2OS; settings: human
Procedure, shortened: (§1)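 Four dyes were applied at seeding to live cells: Hoechst33342, BioTracker Green Microtubule Cytoskeleton Dye, MitoTracker Red and Annexin V Alexa Fluor 680. Imaging after compound addition used a CQ1 microscope at 37°C and 5% CO2. CellPathfinder machine-learning gating then sorted cells into Hoechst high-intensity objects or normal cells, normal cells into healthy, pyknosed or fragmented nuclei, and pyknosed cells into mitotic or apoptotic, with tubulin, mitochondrial-mass and membrane-permeability phenotypes given as per cents of healthy-nucleus cells.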

HEK-293T = experiment: Multiplex assay against HEK293T; settings: human; procedure, shortened: as §1
Fibroblast = experiment: Multiplex assay against human fibroblast; procedure, shortened: as §1
[1] = 12 h, 1 µM, compound concentration 1 uM
[2] = 12 h, 10 µM, compound concentration 10 uM
[3] = 24 h, 1 µM, compound concentration 1 uM
[4] = 24 h, 10 µM, compound concentration 10 uM
[5] = 48 h, 1 µM, compound concentration 1 uM
[6] = 48 h, 10 µM, compound concentration 10 uM

## CN(C)CCCn1cc(C2=C(c3c[nH]c4ccccc34)C(=O)NC2=O)c2ccccc21 [GF-109203]
U2OS; [1]
  Population Apoptotic (%): 29.27% and 38.1%
  Population Healthy Nuclei (%): 87.6% and 71.08%
  Population Hoechst High Intensity Objects (%): 0%
  Population Membrane Permeable-Phenotype (%): 1.47% and 5.52%
  Population Mitotic Cells (%): 70.73% and 61.9%
  Population Normal (%): 100%
  Population Pyknosed Nuclei (%): 10.59% and 10.29%
  Population Tubulin-Different-Phenotype (%): 1.77% and 1.38%
  Total Cell Count: 387 and 204
U2OS; [2]
  Population Apoptotic (%): 35.21% and 37.14%
  Population Fragmented Nuclei (%): 1.16% and 5.8%
  Population Healthy Nuclei (%): 78.32% and 68.84%
  Population Hoechst High Intensity Objects (%): 0%
  Population Membrane Permeable-Phenotype (%): 49.08% and 62.11%
  Population Mitotic Cells (%): 64.79% and 62.86%
  Population Normal (%): 100%
  Population Pyknosed Nuclei (%): 20.52% and 25.36%
  Population Tubulin-Different-Phenotype (%): 70.11% and 53.68%
  Total Cell Count: 346 and 138
U2OS; [3]
  Population Apoptotic (%): 38.98% and 53.33%
  Population Healthy Nuclei (%): 87.5% and 70.09%
  Population Hoechst High Intensity Objects (%): 0.19% and 0%
  Population Membrane Permeable-Phenotype (%): 1.34% and 5.49%
  Population Mitochondria Different-Phenotype (%): 0% and 15.85%
  Population Mitotic Cells (%): 61.02% and 46.67%
  Population Normal (%): 99.81% and 100%
  Population Pyknosed Nuclei (%): 11.52% and 12.82%
  Population Tubulin-Different-Phenotype (%): 0.89% and 2.44%
  Total Cell Count: 513 and 234
U2OS; [4]
  Population Apoptotic (%): 66.23% and 81.33%
  Population Fragmented Nuclei (%): 2.13% and 6.99%
  Population Healthy Nuclei (%): 51.98% and 40.56%
  Population Hoechst High Intensity Objects (%): 0%
  Population Membrane Permeable-Phenotype (%): 35.67% and 50%
  Population Mitotic Cells (%): 33.77% and 18.67%
  Population Normal (%): 100%
  Population Pyknosed Nuclei (%): 45.9% and 52.45%
  Population Tubulin-Different-Phenotype (%): 60.23% and 58.62%
  Total Cell Count: 329 and 143
U2OS; [5]
  Population Apoptotic (%): 41.25% and 46.51%
  Population Healthy Nuclei (%): 88.82% and 68.86%
  Population Hoechst High Intensity Objects (%): 0% and 0.34%
  Population Membrane Permeable-Phenotype (%): 1.36% and 5.03%
  Population Mitochondria Different-Phenotype (%): 0% and 16.08%
  Population Mitotic Cells (%): 58.75% and 53.49%
  Population Normal (%): 100% and 99.66%
  Population Pyknosed Nuclei (%): 8.77% and 14.88%
  Population Tubulin-Different-Phenotype (%): 0.99% and 3.02%
U2OS; [6]
  Population Apoptotic (%): 86.32% and 90.65%
  Population Fragmented Nuclei (%): 6.15% and 9.46%
  Population Healthy Nuclei (%): 28.62% and 18.24%
  Population Hoechst High Intensity Objects (%): 0.31% and 0%
  Population Mitochondria Different-Phenotype (%): 24.73% and 55.56%
  Population Mitotic Cells (%): 13.68% and 9.35%
  Population Normal (%): 99.69% and 100%
  Population Pyknosed Nuclei (%): 65.23% and 72.3%
  Population Tubulin-Different-Phenotype (%): 63.44% and 37.04%
  Total Cell Count: 326 and 148
HEK-293T; [1]
  Population Apoptotic (%): 9.36% and 6.29%
  Population Fragmented Nuclei (%): 1.17% and 4.02%
  Population Hoechst High Intensity Objects (%): 0.58% and 0%
  Population Membrane Permeable-Phenotype (%): 0% and 4.17%
  Population Mitochondria Different-Phenotype (%): 26.35% and 29.17%
  Population Mitotic Cells (%): 90.64% and 93.71%
  Population Normal (%): 99.42% and 100%
  Population Pyknosed Nuclei (%): 50% and 82.18%
  Total Cell Count: 344 and 174
HEK-293T; [2]
  Population Apoptotic (%): 11.11% and 17.19%
  Population Fragmented Nuclei (%): 4.81% and 3.4%
  Population Hoechst High Intensity Objects (%): 0.32% and 0%
  Population Membrane Permeable-Phenotype (%): 0% and 7.14%
  Population Mitotic Cells (%): 88.89% and 82.81%
  Population Normal (%): 99.68% and 100%
  Population Pyknosed Nuclei (%): 57.69% and 87.07%
  Population Tubulin-Different-Phenotype (%): 52.99% and 57.14%
  Total Cell Count: 313 and 147
HEK-293T; [3]
  Population Apoptotic (%): 15.57% and 18.97%
  Population Fragmented Nuclei (%): 1.6% and 5.42%
  Population Healthy Nuclei (%): 73.95% and 24.7%
  Population Hoechst High Intensity Objects (%): 0%
  Population Membrane Permeable-Phenotype (%): 1.36% and 4.88%
  Population Mitochondria Different-Phenotype (%): 10.84% and 17.07%
  Population Mitotic Cells (%): 84.43% and 81.03%
  Population Normal (%): 100%
  Population Pyknosed Nuclei (%): 24.45% and 69.88%
  Population Tubulin-Different-Phenotype (%): 17.62% and 12.2%
HEK-293T; [4]
  Population Apoptotic (%): 27.17% and 24.46%
  Population Fragmented Nuclei (%): 2.62% and 2.48%
  Population Hoechst High Intensity Objects (%): 0%
  Population Membrane Permeable-Phenotype (%): 0%
  Population Mitochondria Different-Phenotype (%): 40.74% and 16.67%
  Population Mitotic Cells (%): 72.83% and 75.54%
  Population Normal (%): 100%
  Population Pyknosed Nuclei (%): 50.29% and 86.34%
  Population Tubulin-Different-Phenotype (%): 84.57% and 50%
  Total Cell Count: 344 and 161
HEK-293T; [5]
  Population Apoptotic (%): 10.45% and 22.58%
  Population Fragmented Nuclei (%): 0.57% and 1.08%
  Population Healthy Nuclei (%): 84.04% and 48.92%
  Population Hoechst High Intensity Objects (%): 0%
  Population Membrane Permeable-Phenotype (%): 3.01% and 1.1%
  Population Mitochondria Different-Phenotype (%): 32.1% and 38.46%
  Population Mitotic Cells (%): 89.55% and 77.42%
  Population Normal (%): 100%
HEK-293T; [6]
  Population Apoptotic (%): 45.68% and 29.41%
  Population Fragmented Nuclei (%): 1.92% and 2.34%
  Population Healthy Nuclei (%): 46.15% and 18.13%
  Population Hoechst High Intensity Objects (%): 0% and 0.58%
  Population Membrane Permeable-Phenotype (%): 1.39% and 9.68%
  Population Mitochondria Different-Phenotype (%): 87.5% and 58.06%
  Population Mitotic Cells (%): 54.32% and 70.59%
  Population Normal (%): 100% and 99.42%
  Population Pyknosed Nuclei (%): 51.92% and 79.53%
  Total Cell Count: 312 and 172
Fibroblast; [1]
  Population Apoptotic (%): 9.09% and 22.5%
  Population Healthy Nuclei (%): 57.53% and 77.2%
  Population Hoechst High Intensity Objects (%): 0%
  Population Membrane Permeable-Phenotype (%): 4.67% and 8.05%
  Population Mitochondria Different-Phenotype (%): 13.08% and 28.19%
  Population Mitotic Cells (%): 90.91% and 77.5%
  Population Normal (%): 100%
  Population Pyknosed Nuclei (%): 29.57% and 20.73%
  Population Tubulin-Different-Phenotype (%): 29.91% and 44.3%
  Total Cell Count: 186 and 193
Fibroblast; [2]
  Population Apoptotic (%): 5.95% and 14.93%
  Population Fragmented Nuclei (%): 4.14% and 6.85%
  Population Healthy Nuclei (%): 46.15% and 47.26%
  Population Hoechst High Intensity Objects (%): 0%
  Population Membrane Permeable-Phenotype (%): 14.1% and 14.49%
  Population Mitochondria Different-Phenotype (%): 57.69% and 36.23%
  Population Mitotic Cells (%): 94.05% and 85.07%
  Population Normal (%): 100%
  Population Pyknosed Nuclei (%): 49.7% and 45.89%
  Population Tubulin-Different-Phenotype (%): 84.62% and 86.96%
  Total Cell Count: 169 and 146
Fibroblast; [3]
  Population Fragmented Nuclei (%): 6.12% and 5.42%
  Population Healthy Nuclei (%): 63.78% and 77.34%
  Population Hoechst High Intensity Objects (%): 0%
  Population Membrane Permeable-Phenotype (%): 11.2% and 2.55%
  Population Mitochondria Different-Phenotype (%): 10.4% and 22.93%
  Population Mitotic Cells (%): 98.31% and 85.71%
  Population Normal (%): 100%
  Population Pyknosed Nuclei (%): 30.1% and 17.24%
  Population Tubulin-Different-Phenotype (%): 35.2% and 51.59%
  Total Cell Count: 196 and 203
Fibroblast; [4]
  Population Fragmented Nuclei (%): 6.7% and 5.38%
  Population Healthy Nuclei (%): 54.19% and 38.46%
  Population Hoechst High Intensity Objects (%): 0%
  Population Membrane Permeable-Phenotype (%): 11.34% and 10%
  Population Mitochondria Different-Phenotype (%): 50.52% and 40%
  Population Mitotic Cells (%): 95.71% and 80.82%
  Population Normal (%): 100%
  Population Pyknosed Nuclei (%): 39.11% and 56.15%
  Population Tubulin-Different-Phenotype (%): 94.85% and 94%
  Total Cell Count: 179 and 130
Fibroblast; [5]
  Population Fragmented Nuclei (%): 9.05% and 3.52%
  Population Healthy Nuclei (%): 77.62% and 88.94%
  Population Hoechst High Intensity Objects (%): 0%
  Population Membrane Permeable-Phenotype (%): 3.07% and 7.91%
  Population Mitochondria Different-Phenotype (%): 12.27% and 18.64%
  Population Mitotic Cells (%): 92.86% and 66.67%
  Population Normal (%): 100%
  Population Pyknosed Nuclei (%): 13.33% and 7.54%
  Population Tubulin-Different-Phenotype (%): 25.15% and 48.02%
  Total Cell Count: 210 and 199
Fibroblast; [6]
  Population Apoptotic (%): 20.9% and 48.15%
  Population Fragmented Nuclei (%): 6.19% and 13.29%
  Population Healthy Nuclei (%): 59.28% and 30.07%
  Population Hoechst High Intensity Objects (%): 0%
  Population Mitochondria Different-Phenotype (%): 56.52% and 46.51%
  Population Mitotic Cells (%): 79.1% and 51.85%
  Population Normal (%): 100%
  Population Pyknosed Nuclei (%): 34.54% and 56.64%
  Population Tubulin-Different-Phenotype (%): 93.04% and 86.05%
  Total Cell Count: 194 and 143

From ChEMBL document CHEMBL5724801, “EUbOPEN Chemogenomics Library - Multiplex” (2024)
